dFosB act: mouse delta FosB homodimer activation. P13346. purified delta FosB, TAMRA-CDK5 oligo fluorescence polarization; percent of positive-control signal above neutral wells. activation, % at 25 µM. hit rate 0.99% among 340,000. AID 493131;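 active = mean activation above about 17%, with every replicate also reaching it, limit read from the data, passing the limit was not always enough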
Target sequence (P13346 whole entry, looked up): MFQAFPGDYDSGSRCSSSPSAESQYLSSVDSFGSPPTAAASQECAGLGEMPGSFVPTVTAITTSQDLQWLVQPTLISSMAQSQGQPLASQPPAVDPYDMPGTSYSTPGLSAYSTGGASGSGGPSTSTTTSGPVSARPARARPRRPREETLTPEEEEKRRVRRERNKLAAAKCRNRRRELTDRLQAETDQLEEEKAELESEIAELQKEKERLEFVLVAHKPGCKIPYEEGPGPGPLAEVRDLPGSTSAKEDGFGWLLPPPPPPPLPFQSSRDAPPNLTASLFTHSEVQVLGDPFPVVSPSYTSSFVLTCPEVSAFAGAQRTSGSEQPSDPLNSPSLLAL
FGF22 binding: FGF22 (human) thermal shift binding. hit rate 1.5% among 340,000. Q9HCT0. activity (Tm shift, normalised), % at 9.99 µM. recombinant FGF22 thermal shift, SYPRO orange fluorescence; percent of sucrose octasulfate shift, DMSO zero;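 active = mean Tm shift, scaled 0 neutral to 100 positive control, at about 1.3% or above, every replicate too, limit read from the data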
S100A4 inh HTS: blocks human S100A4 binding to myosin IIA peptide. inhibition, % at 10.7 µM. P26447. S100A4/TAMRA-MyoIIA peptide fluorescence polarization. hit rate 0.14% among 360,000;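 active = mean inhibition of at least 70% across replicates, with every replicate also reaching that level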
Target sequence (P26447 whole entry, looked up): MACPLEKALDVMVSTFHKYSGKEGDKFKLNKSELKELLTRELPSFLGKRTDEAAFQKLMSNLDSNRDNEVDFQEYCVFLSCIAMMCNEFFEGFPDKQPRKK
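Material: S100A4 monomer protein / Buffer or medium: 50 mM HEPES pH 7.2, 10 mM CaCl2, 100 mM KCl / Times: 5 min incubation before reading / Benchmarks: neutral control DMSO, positive control TFP / Reagent: labelled myosin peptide probe, 5 nM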
CFTR F508del cor: correctors of CFTR F508del function in bronchial epithelial cells. CFBE cells, YFP halide quenching; stimulated with forskolin plus potentiator P3; % fluorescence drop versus neutral controls. activity (quench increase), % at 7.58 µM. hit rate 0.36% among 350,000;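 active = mean added fluorescence quench of at least 8% versus neutral control, with both replicates also reaching 8%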;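 note: cells transiently co-express mutant CFTR-F508del with the halide-sensitive YFP; corrector assay measuring rescue of mutant channel to the surface after 24 h compound exposure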
Numbers without * were called inactive; ? = inconclusive; . = no result shown; ! = a repeat was not active. Sampled rows, rich in hits. Any-hit rate of the full collection: about 2.2%.

SMILES	dFosB act	FGF22 binding	S100A4 inh HTS	CFTR F508del cor
CCN1[C@@H]2c3ccc(-c4cccc(C(=O)N(C)C)c4)c(=O)n3C[C@@H]2[C@@H](CO)[C@@H]1C(=O)N(C)C	.	0	7	.
C[C@@H]1CN([C@H](C)CO)S(=O)(=O)c2ccc(Br)cc2O[C@@H]1CN(C)CC1CC1	.	0	9	0
COc1ccc(C(=O)OCC(=O)N(Cc2ccccc2)Cc2ccccc2)c(O)c1	.	43*	-2	-1
COc1cccc(Cn2cnc(-c3ccccc3OC)c2C2CC2)c1	.	43*	-4	-1
COc1cc2ccccc2cc1C(=O)N1CCN(C(C)=O)CC1	-2	0	3	1
COc1ccc(NC(=O)N(C)C[C@H]2Oc3ccc(NS(C)(=O)=O)cc3CC(=O)N([C@H](C)CO)C[C@@H]2C)cc1	.	0	5	1
O=C(Nc1ccccc1)OCCOc1ccc(Cl)cc1Cl	-8	44*	1	-2
CN1CCc2c1nc1ccccc1c2N=C1CCCN1Cc1ccccc1	-10	43*	-2	0
Cc1ccc(S(=O)(=O)N(C)C[C@H]2OCCCC[C@@H](C)Oc3ccc(NC(=O)Nc4ccccc4)cc3C(=O)N([C@H](C)CO)C[C@@H]2C)cc1	.	0	2	1
CO[C@H]1CN(C)C(=O)c2ccc(NC(=O)Nc3ccc(Cl)cc3)cc2OC[C@@H](C)NC[C@@H]1C	.	.	.	0
O=C(COC(=O)c1ccccn1)Nc1ccccc1OC(F)F	-6	43*	-1	-3
Cc1sc(NC(=O)CSc2nnc(COc3ccccc3)n2C)c(C#N)c1C	-9	.	.	.
COc1ccc2[nH]c3c(=O)n(Cc4ccc(C(=O)N5CCC(C(N)=O)CC5)cc4)c(=S)[nH]c3c2c1	-7	43*	-4	-4
C/C(CC(=O)Nc1ccc(Cl)cc1C(F)(F)F)=N\NC(=O)c1ccccn1	-16	43*	-6	1
Cc1ccc(S(=O)(=O)Nc2ccc3c(c2)CC(=O)N([C@@H](C)CO)C[C@@H](C)[C@H](CN(C)S(=O)(=O)c2c(C)noc2C)O3)cc1	.	0	3	1
COCC(=O)N1[C@@H](CO)[C@@H]2c3ccccc3N(C(=O)C3CC3)C[C@@H]21	.	0	8	0
COc1ccc(/C=N/NC(=O)c2cc3c(OC)ccc(OC)c3[nH]2)cc1O	-15	0	-4	0
Cc1oc(-c2cccc(Cl)c2)nc1CS(=O)(=O)CC(=O)NCc1ccco1	-11	1.5*	4	-1
Cc1ccccc1S(=O)(=O)N(C)C[C@@H]1OCc2cn(nn2)CCCC(=O)N([C@H](C)CO)C[C@@H]1C	.	0	3	2
C[C@H](CO)N1C[C@H](C)[C@@H](CN(C)Cc2ccc(C(F)(F)F)cc2)Oc2ccc(NC(=O)c3ccncc3)cc2CC1=O	.	0	2	-1
CC(=O)C1=C(O)C(=O)N(CCCn2ccnc2)C1c1ccc(Br)cc1 (configuration not stated)	-4	43*	-2	0
Clc1c2c(nc3ccccc13)CCC2	8	0	-2	3
O=[N+]([O-])c1ccccc1CN1CCN(Cc2ccccn2)CC1	-2	43*	10	0
CCCCNC(=O)Cc1ccc(Br)cc1	10	44*	-1	2
COc1ccccc1N1CCN(C(=O)CCC(=O)O)CC1	-7	43*	0	-1
SMILES	dFosB act	FGF22 binding	S100A4 inh HTS	CFTR F508del cor
CCCN1CCN(c2ccc([N+](=O)[O-])cc2C#N)CC1	-5	43*	3	2
COc1ccc(C(C(=O)NC(C)(C)C)N(CCO)C(=O)CCC(=O)Nc2cc(C)on2)cc1 (configuration not stated)	3	43*	-2	-2
Cc1ccc2nc3c(c(C(=O)OC4CCOC4=O)c2c1)CCCC3 (configuration not stated)	-21	43*	-5	4
C[C@H]1CN([C@@H](C)CO)S(=O)(=O)c2ccc(C3=CCCCC3)cc2O[C@@H]1CN(C)C(=O)Cc1ccncc1	.	0	0	8.5*
Cc1ccc(C(=O)N/C(=C\c2ccc(-c3ccc(Br)cc3)o2)C(=O)NCCCN(C)C)cc1	?	0	-1	-3
CC(=O)Nc1ccccc1C(F)(F)F	-11	0	-3	-1
O=C(CNC(=O)Cn1cnc2sc3c(c2c1=O)CCCC3)NCc1ccccn1	1	0	3	0
COc1ccc(S(=O)(=O)Nc2ccc3c(c2)CC(=O)N([C@H](C)CO)C[C@@H](C)[C@@H](CN(C)S(=O)(=O)c2ccc(Cl)cc2)O3)cc1	.	0	-4	1
COc1ccc(NC(=O)c2cc(S(=O)(=O)N3CCCC3)ccc2OC)cc1	-7	0	0	-1
Cc1cc(=O)[nH]c(N/N=C/c2c(C)nn(-c3ccccc3)c2C)n1	1	0	3	-1
Cc1ccnc(N2CCC(C(=O)NNC(=O)c3ccccc3)CC2)n1	-8	0	-25	-1
O=C(NC1CCCCC1)[C@H]1[C@H](CO)[C@H]2Cn3c(cccc3=O)[C@H]2N1C(=O)CC1CC1	.	0	102*	-2
COc1ccccc1/C=C/C=N/NC(=O)CCn1cnc2ccccc21	-15	0	-2	13*
Cc1ccc(S(=O)(=O)NCC[C@H]2CC[C@@H](NS(=O)(=O)c3ccccc3Cl)[C@@H](CO)O2)cc1	.	0	-2	4
Cc1sc2nc(CN3CCCC3)nc(N3CCN(C(=O)c4ccco4)CC3)c2c1C	-3	44*	-3	1
CC(=O)Nc1ccc(S(=O)(=O)N2CCN(Cc3ccccc3[N+](=O)[O-])CC2)cc1	3	44*	-27	-4
CCN(CC)P(=O)(Nc1ccccc1Br)c1ccc(N(C)C)cc1NC(=O)c1ccco1 (configuration not stated)	-10	44*	2	1
CC(=O)Nc1ccc(-c2csc(NC(=O)CCCc3cccs3)n2)cc1	-5	2.1*	-1	2
COCOc1cccc(CN2CCC(C)(Oc3cccc(C#N)c3)C2)c1 (configuration not stated)	.	-1	-5	8.7*
COc1ccc2c3c(n(C)c2c1)[C@H](CO)N(C(=O)Nc1cccc(F)c1)CC31CN(C)C1	.	0	-3	0
Nc1ccc2cc3[nH]c4cc(N)ccc4c3nc2c1	67*	0	17	7
